Measured values from ChEMBL document CHEMBL1130352, “3-[[(4-Aryl-1-piperazinyl)alkyl]cyclohexyl]-1H-indoles as dopamine D2 partial agonists and autoreceptor agonists” (J Med Chem, 1997).
Active and inactive are the calls of the source. No cut-off for these calls is given here.

What was measured:
[1] = biological target: T1, D(2) dopamine receptor (Rattus norvegicus, UniProt P61169); assay: In vitro binding affinity for dopamine receptor D2 on rat striatal membranes by [3H]spiperone displacement.; set-up: species or system Striatum, Membrane
T1 sequence (P61169 whole entry): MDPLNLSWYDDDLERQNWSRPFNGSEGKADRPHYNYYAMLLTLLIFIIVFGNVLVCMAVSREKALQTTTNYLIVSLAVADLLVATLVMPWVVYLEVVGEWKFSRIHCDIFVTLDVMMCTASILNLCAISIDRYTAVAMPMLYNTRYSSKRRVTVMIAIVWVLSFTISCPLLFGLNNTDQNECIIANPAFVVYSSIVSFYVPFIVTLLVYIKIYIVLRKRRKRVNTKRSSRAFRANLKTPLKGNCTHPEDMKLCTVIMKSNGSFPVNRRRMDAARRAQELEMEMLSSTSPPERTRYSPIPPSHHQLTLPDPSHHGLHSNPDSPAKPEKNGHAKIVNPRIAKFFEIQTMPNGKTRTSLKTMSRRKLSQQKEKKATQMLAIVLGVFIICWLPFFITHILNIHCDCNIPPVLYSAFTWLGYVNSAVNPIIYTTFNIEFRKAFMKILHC
Outline: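 Displacement of [3H]spiperone (0.2 nM final) from rat striatal membranes; nonspecific binding defined with 1 μM (+)-butaclamol. IC50 determined, reported as Ki.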

[2] = tested on: Mus musculus; assay: In vivo inhibition of locomotor activity in mice following i.p. administration.; assay type: functional; settings: ip
Outline: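 Mice dosed ip, then immediately tested for 1 h in darkened cylindrical photobeam chambers. Activity expressed as percent inhibition versus vehicle-treated mice. ED50 with 95% confidence range from three to six doses, 6–18 animals per dose.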

[3] = species on record: Rattus norvegicus; assay: Inhibition of spontaneous locomotor activity after peroral injection into rat; assay type: functional
Outline: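 Rats dosed orally before a 30 min test in darkened cylindrical photobeam chambers. Percent inhibition of activity relative to vehicle-treated rats; ED50 with 95% confidence range from three to six doses, 6–18 animals per dose.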

[4] = tested on: Rattus norvegicus; assay: Percent reversal of DOPA levels in the striatum of gamma-butyrolactone-treated rats at 10 mg/kg by intraperitoneal route; assay type: functional
Outline: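 Male Long Evans rats received 10 mg/kg ip 1 h before sacrifice, with GBL (750 mg/kg ip) and NSD 1015 (100 mg/kg ip) 30 min before sacrifice. Striatal DOPA was quantified by HPLC-electrochemical detection and expressed as percent reversal between GBL + NSD 1015 (0%) and vehicle + NSD 1015 (100%) controls; n = 4-5 rats.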

[5] = tested on: Rattus norvegicus; assay: Percent reversal of DOPA synthesis in the striatum of gamma-butyrolactone-treated rats at 10 mg/kg by intraperitoneal route; Increase; assay type: functional, organism-based; set-up: dose 10 mg/kg
Outline: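 Male Long Evans rats given compound ip 1 h before sacrifice; GBL (750 mg/kg ip) plus NSD 1015 (100 mg/kg ip) 30 min before sacrifice. Striatal DOPA measured by HPLC with electrochemical detection. Result given as percent reversal between the GBL + NSD 1015 control (0%) and the vehicle + NSD 1015 control (100%); n = 4–5 animals.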

[6] = species on record: Rattus norvegicus; assay: Inhibition of spontaneous locomotor activity after peroral injection into rat; Stimulation of locomotory activity; assay type: functional, organism-based
[7] = tested on: Rattus norvegicus; assay: Inhibition of spontaneous locomotor activity after intraperitoneal injection into rat at 30 mg/kg; assay type: functional; settings: ip
[8] = tested on: Rattus norvegicus; assay: Inhibition of spontaneous locomotor activity after intraperitoneal injection into rat at 3 mg/kg; assay type: functional; settings: ip
[9] = species on record: Rattus norvegicus; assay: Compound was evaluated for ability to reverse gamma-butyrolactone (GBL)-induced sunthesis of DOPA in rat corpus striatum; assay type: functional
Outline: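 Male Long Evans rats dosed 1 h before sacrifice; GBL 750 mg/kg ip plus NSD 1015 100 mg/kg ip given 30 min before sacrifice. Striatal DOPA measured by HPLC with electrochemical detection. ED50 read graphically as the dose giving 50% reversal of the GBL-induced rise in DOPA accumulation; 0% = GBL + NSD 1015, 100% = vehicle + NSD 1015.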

[10] = biological target: T1, D(2) dopamine receptor; assay: Binding affinity was determined in vitro on rat striatum using [3H]N-propylnorapomorphine against Dopamine receptor D2; assay type: tissue-based
Outline: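 Rat striatal membranes; [3H]-NPA agonist radioligand at 0.35 nM final, labelling high-affinity state D2 sites; nonspecific binding defined with 2 μM (+)-butaclamol. IC50 determined by displacement, reported as Ki (nM).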

[11] = Inhibition of sidman avoidance in squirrel monkey after peroral administration; assay type: functional; settings: po
Outline: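 Squirrel monkeys dosed orally; conditioned (Sidman) avoidance recorded for 6 h. Effect expressed as percent avoidance responding relative to control performance over the 4 h of peak effect; ED50 in mg/kg po.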

[12] = biological target: T2, D(4) dopamine receptor (Homo sapiens, UniProt P21917); assay: In vitro binding affinity towards human recombinant Dopamine receptor D4 expressed in CHO-K1 cells was determined using [3H]spiperone as radioligand; assay type: cell-based
T2 sequence (P21917 whole entry): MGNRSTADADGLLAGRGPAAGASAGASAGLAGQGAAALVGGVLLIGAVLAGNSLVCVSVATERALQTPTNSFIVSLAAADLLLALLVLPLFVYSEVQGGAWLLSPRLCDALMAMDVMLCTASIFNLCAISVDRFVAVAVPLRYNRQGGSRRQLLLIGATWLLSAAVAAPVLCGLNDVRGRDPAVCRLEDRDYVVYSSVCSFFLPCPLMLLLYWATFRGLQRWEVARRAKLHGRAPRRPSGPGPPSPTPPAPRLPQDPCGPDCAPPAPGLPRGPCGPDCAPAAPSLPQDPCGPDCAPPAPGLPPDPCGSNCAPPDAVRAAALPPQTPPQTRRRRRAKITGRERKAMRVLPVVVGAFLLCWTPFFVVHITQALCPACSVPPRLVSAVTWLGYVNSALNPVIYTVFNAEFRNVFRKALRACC
Outline: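 CHO K1 cells stably transfected with human recombinant DA D4.2 receptor subtype; membranes incubated with [3H]spiperone (0.2 nM final); Ki values determined.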

[13] = Decrease in squirrel monkey striatal dopamine overflow measured via in vivo microdialysis after administering a dose of 3 mg/kg intraperitoneally; assay type: functional; set-up: scale not given: the % may be the effect or the level left; settings: route intraperitoneal
[14] = tested on: Mus musculus; assay: Inhibition of apomorphine-induced climbing in mice after intraperitoneal injection; assay type: functional; settings: ip
Outline: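 Mice received apomorphine 1 mg/kg sc and returned to cages. Test compound or vehicle given ip 5 min later, and climbing scored 10 min after that; ED50 in mg/kg ip.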

[15] = biological target: D(3) dopamine receptor (Homo sapiens, UniProt P35462); assay: In vitro binding affinity towards human recombinant Dopamine receptor D3 receptor expressed in CHO-K1 cells was determined using [3H]spiperone as radioligand
Chain of D(3) dopamine receptor (P35462 whole entry): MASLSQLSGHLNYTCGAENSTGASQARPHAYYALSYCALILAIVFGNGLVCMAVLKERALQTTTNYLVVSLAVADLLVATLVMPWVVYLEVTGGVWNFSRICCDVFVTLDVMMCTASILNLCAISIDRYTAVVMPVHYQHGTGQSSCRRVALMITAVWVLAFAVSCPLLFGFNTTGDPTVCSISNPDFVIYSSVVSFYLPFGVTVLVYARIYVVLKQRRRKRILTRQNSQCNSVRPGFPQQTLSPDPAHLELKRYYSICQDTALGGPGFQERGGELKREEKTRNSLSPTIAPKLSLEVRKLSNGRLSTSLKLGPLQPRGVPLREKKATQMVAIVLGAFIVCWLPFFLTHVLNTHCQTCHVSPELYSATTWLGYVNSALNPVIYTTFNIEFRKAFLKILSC

[16] = tested on: Rattus norvegicus; assay: Decrease in dopamine neuronal firing rate in rats after intraperitoneal injection of 2.5 mg/kg; assay type: functional; set-up: scale not given: the % may be the effect or the level left
[17] = tested on: Rattus norvegicus; assay: Stereotypy in rats (intraperitoneal); assay type: functional; settings: ip
Outline: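 A trained observer rated rats for repetitive sniffing, licking and gnawing, 30 s per rat; a behaviour counted only if continuously present for at least 15 s. Rats observed 1 h after the test compound, then given the D1 agonist SKF 38393 and observed for another hour.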

[18] = tested on: Rattus norvegicus; assay: Decrease of rat striatal dopamine overflow after intraperitoneal injection of 10 mg/kg measured via in vivo microdialysis; assay type: functional; set-up: scale not given: the % may be the effect or the level left
Outline: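 Adult male Sprague-Dawley rats (200-250 g) under urethane in a stereotaxic frame, with a 4 mm probe in striatum perfused with artificial CSF at 2 μL/min. Dialysate collected every 20 min and assayed for catecholamines by HPLC-electrochemical detection, after 10 mg/kg ip; n = 4.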

What does the source list for `Cn1cc([C@H]2CC[C@H](CCN3CCN(c4ccccn4)CC3)CC2)c2ccccc21`?
Ki [1]: 83 nM; ED50 [2]: > 30 mg/kg

For `c1ccc(N2CCN([C@H]3CC[C@@H](c4c[nH]c5ccccc54)CC3)CC2)nc1`, which ED50 [2] is on record?
Its ED50 is over 30 mg/kg.

Which ED50 [3] does the source give for `Oc1ccc2[nH]cc([C@H]3CC[C@H](CCN4CCN(c5ccccn5)CC4)CC3)c2c1` here?
The ED50 was over 30 mg/kg.

And the Reversal [4]?
The Reversal was 25%.

And the Ki [1]?
Its Ki is 8.6 nM.

And the ED50 [2]?
Its ED50 is 0.6 mg/kg.

What does the source list for `c1ccc(N2CCN(CC[C@H]3CC[C@H](c4c[nH]c5ccccc54)CC3)CC2)cc1`?
Reversal [5]: inactive; Ki [1]: 124 nM; ED50 [2]: 13.9 mg/kg

For `c1ccc(N2CCN(C[C@H]3CC[C@H](c4c[nH]c5ccccc54)CC3)CC2)nc1`, which ED50 [3] is on record?
The ED50 was 8.8 mg/kg.

And the Reversal [4]?
Its Reversal is 81%.

And the Ki [1]?
The Ki was 85 nM.

And the ED50 [2]?
The ED50 was 2.3 mg/kg.

For `C1=C(c2c[nH]c3ccccc23)CCC(CCN2CCN(c3ccccn3)CC2)C1` (centres undefined), which Ki [1] is on record?
The Ki was 270 nM.

Which ED50 [3] does the source give for `Oc1ccc2[nH]cc(CCCCN3CC=C(c4ccccc4)CC3)c2c1` [ROXINDOLE] here?
Its ED50 is 47.6 mg/kg.

And the Reversal [4]?
Its Reversal is 70%.

What about the Ki [1] of the same compound?
The Ki was 14 nM.

And the ED50 [2]?
The ED50 was 0.25 mg/kg.

Which Reversal [4] does the source give for `Fc1ccc2[nH]cc([C@H]3CC[C@H](CCN4CCN(c5ccccn5)CC4)CC3)c2c1` here?
Its Reversal is 100%.

And the Ki [1]?
Its Ki is 110 nM.

What about the ED50 [6] of the same compound?
The ED50 was “Stimulant”.

What about the ED50 [2] of the same compound?
The ED50 was 9 mg/kg.

For `c1ccc(N2CCN([C@H]3CC[C@H](c4c[nH]c5ccccc54)CC3)CC2)nc1`, which ED50 [3] is on record?
The ED50 was 13.7 mg/kg.

What about the Reversal [4] of the same compound?
The Reversal was 38%.

And the Ki [1]?
Its Ki is 457 nM.

And the ED50 [2]?
The ED50 was 1.2 mg/kg.

Which Reversal [4] does the source give for `C1=C(c2ccccc2)CCN(CC[C@H]2CC[C@@H](c3c[nH]c4ccccc43)CC2)C1` here?
Its Reversal is 5%.

And the Ki [1]?
The Ki was 28 nM.

What about the ED50 [2] of the same compound?
The ED50 was 10.5 mg/kg.

Which results are given for `c1ccc(N2CCN(C[C@H]3CC[C@@H](c4c[nH]c5ccccc54)CC3)CC2)nc1`?
Ki [1]: 122 nM; inhibition in vivo at 30 mg/kg [7]: 1.8%; inhibition in vivo at 3 mg/kg [8]: 57%; ED50 [2]: 1.2 mg/kg

With `c1cnc(N2CCN(CC[C@H]3CC[C@H](c4c[nH]c5ccccc54)CC3)CC2)nc1` as the compound, how does the ED50 [3] read?
Its ED50 is 18.6 mg/kg.

And the Reversal [4]?
The Reversal was 34%.

What about the Ki [1] of the same compound?
Its Ki is 161 nM.

What about the ED50 [2] of the same compound?
Its ED50 is 3.3 mg/kg.

For `c1ccc(N2CCN(CC[C@H]3CC[C@@H](c4c[nH]c5ccccc54)CC3)CC2)nc1`, which ED50 [3] is on record?
Its ED50 is 12.2 mg/kg.

What about the Reversal [4] of the same compound?
The Reversal was 60%.

And the Ki [1]?
Its Ki is 139 nM.

And the ED50 [2]?
The ED50 was 4.7 mg/kg.

Which results are given for `COc1ccc2[nH]cc([C@H]3CC[C@H](CCN4CCN(c5ccccn5)CC4)CC3)c2c1`?
ED50 [3]: > 30 mg/kg; Reversal [4]: 88%; Ki [1]: 29 nM; ED50 [2]: 2.2 mg/kg

For `c1ccc(N2CCN(CC[C@H]3CC[C@H](c4c[nH]c5ccccc54)CC3)CC2)nc1`, which ED50 [3] is on record?
The ED50 was 4.8 mg/kg.

And the Reversal [4]?
The Reversal was 44%.

And the ED50 [9]?
The ED50 was 6.6 mg/kg.

What about the Ki [1] of the same compound?
Its Ki is 50 nM.

What about the Ki [10] of the same compound?
Its Ki is 2.6 nM.

And the ED50 [11]?
Its ED50 is 1 mg/kg.

And the Ki [12]?
The Ki was 73 nM.

What about the Activity [13] of the same compound?
Its Activity is 38%.

What about the ED50 [14] of the same compound?
The ED50 was over 30 mg/kg.

And the Ki [15]?
Its Ki is 29 nM.

And the Activity [16]?
Its Activity is 100%.

And the ED50 [17]?
Its ED50 is over 24 mg/kg.

And the Activity [18]?
Its Activity is 33%.

And the ED50 [2]?
Its ED50 is 1.4 mg/kg.

With `Fc1ccc(N2CCN(CC[C@H]3CC[C@H](c4c[nH]c5ccccc54)CC3)CC2)cc1` as the compound, how does the Ki [1] read?
The Ki was 645 nM.

What about the ED50 [2] of the same compound?
Its ED50 is over 30 mg/kg.

For `C1=C(c2ccccc2)CCN(CC[C@H]2CC[C@H](c3c[nH]c4ccccc43)CC2)C1`, which ED50 [3] is on record?
The ED50 was over 30 mg/kg.

What about the Reversal [5] of the same compound?
The Reversal was “inactive”.

What about the Ki [1] of the same compound?
Its Ki is 8.7 nM.

What about the ED50 [2] of the same compound?
Its ED50 is 7.2 mg/kg.

With `C1=C(c2cccs2)CCN(CC[C@H]2CC[C@H](c3c[nH]c4ccccc43)CC2)C1` as the compound, how does the Ki [1] read?
Its Ki is 630 nM.

What about the ED50 [2] of the same compound?
Its ED50 is 11.6 mg/kg.

Which Ki [1] does the source give for `C1=C(c2ccccc2)CC[C@H](CCN2CCN(c3ccccn3)CC2)C1` here?
Its Ki is 412 nM.
